Series [1] addresses human pol η (Homo sapiens, UniProt Q9Y253). Briefly: Pol assay, human pol η. It is filed as biochemical. The procedure, abridged:
(§1)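 Test compound was dissolved in DMSO and sonicated 30 s. It was preincubated with enzyme (0.05 unit final) in 50 mM Tris-HCl pH 7.5, 1 mM DTT, 50% glycerol and 0.1 mM EDTA at 0 °C for 10 min. This was added to each enzyme's standard reaction mix with poly(dA)/oligo(dT)18 (A/T = 2/1) template-primer and dTTP substrate, then incubated at 37 °C for 60 min. Activity is given as % of inhibitor-free control.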

Series [2] addresses human pol ε (Homo sapiens, UniProt Q07864). As to the kind of experiment: Pol assay, human pol ε. Type of series: biochemical. The procedure, abridged:
as §1

The test system of series [3] is human DU145 prostate cancer (PCa) xenografts. As to conditions: cited from earlier work.
Series [4] concerns HCV NS3 protease. As to conditions: read-out: IC50, HCV NS3 protease; cited from earlier work.
The target of series [5] is calf thymus TdT (Bos taurus, UniProt P06526). As to the kind of experiment: Pol assay, calf TdT. As to conditions: 100 and 1,000 nM PGG, Fig. 1C. It is filed as biochemical. A digest of the protocol: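 TdT was assayed with oligo(dT)18 (3′-OH) primer and dTTP substrate. Test compound in sonicated DMSO was preincubated with 0.05 unit enzyme in 50 mM Tris-HCl pH 7.5, 1 mM DTT, 50% glycerol and 0.1 mM EDTA at 0 °C for 10 min. Reaction ran at 37 °C for 60 min. Remaining activity is expressed relative to no-inhibitor control.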

The target in series [6] is human pol γ (Homo sapiens, UniProt P54098). As to the kind of experiment: Pol assay, human pol γ. The conditions noted are these: 100 and 1,000 nM PGG, Fig. 1C; compared with B- and Y-family pols. Type of series: biochemical. A digest of the protocol: as §1

The text below walks through data of article PMC2943143 (Biochemical pharmacology, 2010).

“And” between values parts separate entries of the source, which are not always exact repeats. Equal entries are not always repeated. “Also recorded” adds a separate entry of the source.

Sequence of human pol ε (Q07864 whole entry): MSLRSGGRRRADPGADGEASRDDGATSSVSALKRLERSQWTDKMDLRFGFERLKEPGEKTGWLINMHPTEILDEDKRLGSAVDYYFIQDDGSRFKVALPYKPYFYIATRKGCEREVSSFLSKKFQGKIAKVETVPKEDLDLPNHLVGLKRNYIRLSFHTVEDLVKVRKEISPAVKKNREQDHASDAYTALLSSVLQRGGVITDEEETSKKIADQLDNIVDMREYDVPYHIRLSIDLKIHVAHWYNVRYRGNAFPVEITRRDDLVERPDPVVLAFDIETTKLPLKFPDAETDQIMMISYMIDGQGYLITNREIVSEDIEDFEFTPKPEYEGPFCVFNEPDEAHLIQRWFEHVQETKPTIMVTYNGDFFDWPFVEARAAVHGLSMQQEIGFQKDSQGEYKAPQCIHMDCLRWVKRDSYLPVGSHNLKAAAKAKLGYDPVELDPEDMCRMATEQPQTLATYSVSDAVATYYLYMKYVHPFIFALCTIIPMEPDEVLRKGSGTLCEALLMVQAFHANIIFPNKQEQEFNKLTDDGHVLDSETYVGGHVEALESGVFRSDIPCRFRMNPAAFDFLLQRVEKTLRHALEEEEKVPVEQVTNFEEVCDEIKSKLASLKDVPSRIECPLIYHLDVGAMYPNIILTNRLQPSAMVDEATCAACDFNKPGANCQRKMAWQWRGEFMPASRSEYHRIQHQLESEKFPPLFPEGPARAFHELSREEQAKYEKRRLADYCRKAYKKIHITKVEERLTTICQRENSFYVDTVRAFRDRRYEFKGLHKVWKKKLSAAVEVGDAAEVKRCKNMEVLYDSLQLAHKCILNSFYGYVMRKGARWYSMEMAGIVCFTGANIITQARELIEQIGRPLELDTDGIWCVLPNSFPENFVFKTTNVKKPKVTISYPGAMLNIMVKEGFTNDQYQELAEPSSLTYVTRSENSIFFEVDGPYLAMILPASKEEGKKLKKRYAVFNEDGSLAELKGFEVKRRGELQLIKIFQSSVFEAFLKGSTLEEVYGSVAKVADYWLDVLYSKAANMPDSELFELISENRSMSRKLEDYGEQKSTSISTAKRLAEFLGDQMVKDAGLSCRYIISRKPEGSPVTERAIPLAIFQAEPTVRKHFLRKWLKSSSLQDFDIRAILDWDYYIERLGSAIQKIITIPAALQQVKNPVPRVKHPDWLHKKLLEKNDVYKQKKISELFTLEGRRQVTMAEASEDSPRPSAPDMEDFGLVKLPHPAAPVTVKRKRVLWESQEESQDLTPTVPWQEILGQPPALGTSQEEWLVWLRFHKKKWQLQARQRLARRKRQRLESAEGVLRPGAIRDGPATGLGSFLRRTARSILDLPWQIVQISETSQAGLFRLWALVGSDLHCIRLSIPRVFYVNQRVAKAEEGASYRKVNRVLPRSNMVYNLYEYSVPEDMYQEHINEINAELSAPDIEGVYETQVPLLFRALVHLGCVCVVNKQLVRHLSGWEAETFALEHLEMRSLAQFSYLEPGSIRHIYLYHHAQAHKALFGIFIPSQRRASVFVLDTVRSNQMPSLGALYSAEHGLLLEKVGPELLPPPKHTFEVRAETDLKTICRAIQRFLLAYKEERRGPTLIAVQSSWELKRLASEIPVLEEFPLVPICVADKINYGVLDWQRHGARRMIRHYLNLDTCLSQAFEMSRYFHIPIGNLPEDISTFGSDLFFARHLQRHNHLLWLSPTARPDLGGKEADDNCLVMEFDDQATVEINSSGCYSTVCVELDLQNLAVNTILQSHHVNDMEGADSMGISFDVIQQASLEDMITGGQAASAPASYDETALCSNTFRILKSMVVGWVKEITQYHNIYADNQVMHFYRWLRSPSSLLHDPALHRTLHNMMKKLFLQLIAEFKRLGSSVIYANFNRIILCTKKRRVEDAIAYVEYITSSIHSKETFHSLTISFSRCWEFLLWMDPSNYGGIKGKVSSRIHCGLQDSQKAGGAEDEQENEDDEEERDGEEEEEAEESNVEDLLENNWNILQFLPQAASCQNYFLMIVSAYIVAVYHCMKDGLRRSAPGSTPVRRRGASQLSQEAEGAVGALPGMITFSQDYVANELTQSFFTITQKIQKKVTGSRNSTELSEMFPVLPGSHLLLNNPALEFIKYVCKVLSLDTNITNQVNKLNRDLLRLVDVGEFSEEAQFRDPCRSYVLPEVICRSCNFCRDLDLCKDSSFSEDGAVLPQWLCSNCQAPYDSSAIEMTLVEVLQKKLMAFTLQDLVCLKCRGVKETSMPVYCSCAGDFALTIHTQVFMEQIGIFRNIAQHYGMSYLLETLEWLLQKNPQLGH
Sequence of calf thymus TdT (P06526 whole entry): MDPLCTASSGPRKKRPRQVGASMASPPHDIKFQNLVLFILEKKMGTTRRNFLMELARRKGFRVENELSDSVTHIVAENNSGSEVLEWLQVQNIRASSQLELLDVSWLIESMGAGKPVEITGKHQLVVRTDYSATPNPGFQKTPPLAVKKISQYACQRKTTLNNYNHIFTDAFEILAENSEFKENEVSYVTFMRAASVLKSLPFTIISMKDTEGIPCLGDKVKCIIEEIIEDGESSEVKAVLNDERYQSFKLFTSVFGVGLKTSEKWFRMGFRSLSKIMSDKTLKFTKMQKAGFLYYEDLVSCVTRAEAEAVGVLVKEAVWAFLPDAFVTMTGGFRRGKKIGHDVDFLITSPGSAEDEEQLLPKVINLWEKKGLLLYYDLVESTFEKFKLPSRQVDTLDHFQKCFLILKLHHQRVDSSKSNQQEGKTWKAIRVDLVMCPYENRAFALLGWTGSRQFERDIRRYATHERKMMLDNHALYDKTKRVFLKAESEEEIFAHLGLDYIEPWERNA
Sequence of human pol η (Q9Y253 whole entry): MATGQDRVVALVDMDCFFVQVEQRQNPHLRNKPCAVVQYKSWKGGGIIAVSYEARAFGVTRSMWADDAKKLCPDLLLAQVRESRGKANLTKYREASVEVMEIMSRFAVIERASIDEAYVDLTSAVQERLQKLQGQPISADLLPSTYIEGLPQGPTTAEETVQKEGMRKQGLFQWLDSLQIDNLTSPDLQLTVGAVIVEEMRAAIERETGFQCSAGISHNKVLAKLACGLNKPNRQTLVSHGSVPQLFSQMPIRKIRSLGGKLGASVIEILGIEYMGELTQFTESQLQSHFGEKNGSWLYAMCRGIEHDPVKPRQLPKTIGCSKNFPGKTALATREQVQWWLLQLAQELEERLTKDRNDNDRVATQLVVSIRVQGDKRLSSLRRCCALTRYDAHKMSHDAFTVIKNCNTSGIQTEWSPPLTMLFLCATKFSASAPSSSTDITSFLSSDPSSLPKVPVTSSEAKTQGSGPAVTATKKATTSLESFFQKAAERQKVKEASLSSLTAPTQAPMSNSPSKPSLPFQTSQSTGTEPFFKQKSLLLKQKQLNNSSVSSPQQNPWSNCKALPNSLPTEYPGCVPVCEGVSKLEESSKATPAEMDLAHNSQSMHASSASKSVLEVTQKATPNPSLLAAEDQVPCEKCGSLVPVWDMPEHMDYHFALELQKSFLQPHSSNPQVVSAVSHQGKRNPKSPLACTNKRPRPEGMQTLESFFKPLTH
Sequence of human pol γ (P54098 whole entry): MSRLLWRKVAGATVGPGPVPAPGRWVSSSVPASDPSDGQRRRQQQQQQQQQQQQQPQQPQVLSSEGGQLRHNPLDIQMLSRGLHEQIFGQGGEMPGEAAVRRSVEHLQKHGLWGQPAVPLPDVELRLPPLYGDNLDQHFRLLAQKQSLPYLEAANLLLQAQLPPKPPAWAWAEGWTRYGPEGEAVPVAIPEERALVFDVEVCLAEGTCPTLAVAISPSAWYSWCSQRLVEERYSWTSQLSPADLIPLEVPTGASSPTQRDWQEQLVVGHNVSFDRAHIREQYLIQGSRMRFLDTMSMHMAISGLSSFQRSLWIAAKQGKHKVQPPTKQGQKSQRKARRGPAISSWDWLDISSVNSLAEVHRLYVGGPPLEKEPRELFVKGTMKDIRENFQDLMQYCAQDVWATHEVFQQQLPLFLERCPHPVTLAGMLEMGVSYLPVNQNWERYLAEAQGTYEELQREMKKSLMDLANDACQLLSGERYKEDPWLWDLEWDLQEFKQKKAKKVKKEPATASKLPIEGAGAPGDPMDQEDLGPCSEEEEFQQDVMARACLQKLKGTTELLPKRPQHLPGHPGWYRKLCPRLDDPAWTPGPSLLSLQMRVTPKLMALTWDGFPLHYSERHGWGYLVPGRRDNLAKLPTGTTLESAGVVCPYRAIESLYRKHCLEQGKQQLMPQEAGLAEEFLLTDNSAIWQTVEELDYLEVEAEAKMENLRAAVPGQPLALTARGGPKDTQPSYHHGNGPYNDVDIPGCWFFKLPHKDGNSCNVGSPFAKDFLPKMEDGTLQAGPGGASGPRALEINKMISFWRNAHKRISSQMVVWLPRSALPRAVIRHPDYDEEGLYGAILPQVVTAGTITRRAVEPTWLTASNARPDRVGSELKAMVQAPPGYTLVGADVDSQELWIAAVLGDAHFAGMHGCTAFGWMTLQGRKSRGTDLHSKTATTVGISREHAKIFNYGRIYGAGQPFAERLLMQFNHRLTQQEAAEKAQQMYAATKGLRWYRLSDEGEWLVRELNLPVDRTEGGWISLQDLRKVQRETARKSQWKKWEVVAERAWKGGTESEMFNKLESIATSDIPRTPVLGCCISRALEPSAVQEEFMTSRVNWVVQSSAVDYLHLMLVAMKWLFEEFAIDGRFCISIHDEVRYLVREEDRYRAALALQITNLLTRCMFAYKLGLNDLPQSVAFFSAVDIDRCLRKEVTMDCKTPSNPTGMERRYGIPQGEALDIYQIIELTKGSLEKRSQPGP

As usually defined, the IC50 is the concentration that gives 50% inhibition. For the compound `O=C(OC[C@H]1O[C@@H](OC(=O)c2cc(O)c(O)c(O)c2)[C@H](OC(=O)c2cc(O)c(O)c(O)c2)[C@@H](OC(=O)c2cc(O)c(O)c(O)c2)[C@@H]1OC(=O)c1cc(O)c(O)c(O)c1)c1cc(O)c(O)c(O)c1` [PGG, 1,2,3,4,6-penta-O-galloyl-β-D-glucose], the IC50 in series [1] is 30 to 45 nM; in series [2] (IC50, pol ε, range stated for replicative pols (α, δ and ε) together), < 100 nM and 13 to 66 nM; in series [4] it was 1600 nM. Besides, in series [1] (100 and 1,000 nM PGG, Fig. 1C), the “effect on pol η activity” value was “significantly inhibit”. Further, in series [2] (100 and 1,000 nM PGG, Fig. 1C), the “effect on pol ε activity” value is recorded as “significantly inhibit”. In addition, the “in vivo growth of DU145 xenografts” value in series [3] (daily intra-peritoneal injection 20 mg/kg body weight, nude mice) is listed as “suppresses”. Besides, the “effect on body weight” value in series [3] (mouse, in vivo) is reported as “without evident adverse effect”. The “effect on TdT activity” value in series [5] is “not affected; also recorded: not sensitive”. The “inhibitory activity on pol γ (family A)” value in series [6] is on record as “lower”.
